Series [1] concerns the target T1, CYP1A2 (Homo sapiens, UniProt P05177).
T1 sequence (P05177 whole entry): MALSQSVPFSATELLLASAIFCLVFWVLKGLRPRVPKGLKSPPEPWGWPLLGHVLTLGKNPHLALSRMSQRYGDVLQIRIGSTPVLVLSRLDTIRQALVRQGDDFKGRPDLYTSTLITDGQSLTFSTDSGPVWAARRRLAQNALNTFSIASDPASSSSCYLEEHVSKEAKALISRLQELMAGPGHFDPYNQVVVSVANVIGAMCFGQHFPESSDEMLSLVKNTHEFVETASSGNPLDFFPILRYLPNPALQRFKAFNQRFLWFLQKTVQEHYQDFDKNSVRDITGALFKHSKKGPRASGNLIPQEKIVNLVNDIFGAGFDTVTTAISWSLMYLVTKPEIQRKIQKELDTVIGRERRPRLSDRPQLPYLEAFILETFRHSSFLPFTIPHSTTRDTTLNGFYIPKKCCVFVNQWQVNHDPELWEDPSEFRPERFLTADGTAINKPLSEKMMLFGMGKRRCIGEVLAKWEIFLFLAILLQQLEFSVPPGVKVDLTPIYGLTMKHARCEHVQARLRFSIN
Put plainly: Inhibition of CYP1A2 in human liver microsomes using phenacetin as substrate preincubated for 15 mins followed by NADPH addition and measured after 8 mins by LC-MS/MS analysis. The class given is ADME. The following applies: human, liver microsomes, probe phenacetin; time 23 min; read-out: INH. Put shortly: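 Cocktail CYP450 inhibition assay run in human liver microsomes.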
Background: Microsomes from liver hold many membrane-bound enzymes, among them those of drug oxidation.

Series [2] can be described thus: Volume of distribution at steady state in Beagle dog at 1.0 mg/kg, iv measured upto 24 hrs by LC-MS/MS analysis. In kind it is ADME, organism-based, Canis lupus familiaris. The following applies: in vivo, read-out: Vdss. Put shortly:
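Pharmacokinetics in Sprague-Dawley rat, CD-1 mouse and beagle dog. Intravenous dose was 1 mg/kg in each species. Oral doses were given as a suspension: 10 mg/kg in rat, 3 mg/kg in mouse and dog. Each parameter is the mean of two to three animals.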

Series [3] can be described thus: Cmax in Beagle dog at 3 mg/kg, po measured upto 24 hrs by LC-MS/MS analysis. In kind it is ADME, organism-based, Canis lupus familiaris. On the set-up: route oral, dose 3 mg/kg, time <=24. The following applies: in vivo. Put shortly: (§1)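 Single iv and oral (suspension) dosing; iv/po doses 1/10 mg/kg in SD rat, 1/3 mg/kg in CD-1 mouse and beagle dog. Plasma PK parameters are means from two to three animals per species.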

Series [4] in a line: AUC (0 to infinity) in Beagle dog at 3 mg/kg, po measured upto 24 hrs by LC-MS/MS analysis. The class given is ADME, organism-based, Canis lupus familiaris. More on the design: route oral, dose 3 mg/kg, time <=24. The following applies: in vivo. Put shortly:
as §1

The nature of series [5]: Oral bioavailability in CD-1 mouse at 3 mg/kg measured upto 24 hrs by LC-MS/MS analysis. The class given is ADME, organism-based. Conditions: in vivo. Put shortly: as §1
Series [6] is described as follows: Ratio of drug concentration in brain to plasma of Sprague-Dawley rat at 1 mg/kg, iv. The class given is ADME, organism-based.
For series [7], the system named is Rattus norvegicus. Put plainly: Reversal of haloperidol-induced catalepsy in rat at 0.3 mg/kg, po relative to control. The class given is functional. Put shortly: (§2)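 Rat haloperidol-induced catalepsy model with oral test dosing at 0.3, 1 and 3 mg/kg alongside vehicle-treated controls. Read-out is latency to withdraw, also expressed as % reversal of catalepsy. Groups compared by ANOVA.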

Series [8] addresses CYP3A4 (Homo sapiens, UniProt P08684). Kind of series: Induction of CYP3A4 in human hepatocytes. In kind it is ADME, cell-based, Hepatocyte.
For series [9], the system named is Rattus norvegicus. Put plainly: Effect on haloperidol-induced catalepsy in rat assessed as reduction in mean latency to withdraw at 3 mg/kg, po (reference value: 43.4 +/- 4.3 sec). In kind it is functional. The essentials: as §2
The target in series [10] is hERG (Homo sapiens, UniProt Q12809). Put plainly: Inhibition of human ERG at 10 uM relative to control.
Sequence of hERG (Q12809 whole entry): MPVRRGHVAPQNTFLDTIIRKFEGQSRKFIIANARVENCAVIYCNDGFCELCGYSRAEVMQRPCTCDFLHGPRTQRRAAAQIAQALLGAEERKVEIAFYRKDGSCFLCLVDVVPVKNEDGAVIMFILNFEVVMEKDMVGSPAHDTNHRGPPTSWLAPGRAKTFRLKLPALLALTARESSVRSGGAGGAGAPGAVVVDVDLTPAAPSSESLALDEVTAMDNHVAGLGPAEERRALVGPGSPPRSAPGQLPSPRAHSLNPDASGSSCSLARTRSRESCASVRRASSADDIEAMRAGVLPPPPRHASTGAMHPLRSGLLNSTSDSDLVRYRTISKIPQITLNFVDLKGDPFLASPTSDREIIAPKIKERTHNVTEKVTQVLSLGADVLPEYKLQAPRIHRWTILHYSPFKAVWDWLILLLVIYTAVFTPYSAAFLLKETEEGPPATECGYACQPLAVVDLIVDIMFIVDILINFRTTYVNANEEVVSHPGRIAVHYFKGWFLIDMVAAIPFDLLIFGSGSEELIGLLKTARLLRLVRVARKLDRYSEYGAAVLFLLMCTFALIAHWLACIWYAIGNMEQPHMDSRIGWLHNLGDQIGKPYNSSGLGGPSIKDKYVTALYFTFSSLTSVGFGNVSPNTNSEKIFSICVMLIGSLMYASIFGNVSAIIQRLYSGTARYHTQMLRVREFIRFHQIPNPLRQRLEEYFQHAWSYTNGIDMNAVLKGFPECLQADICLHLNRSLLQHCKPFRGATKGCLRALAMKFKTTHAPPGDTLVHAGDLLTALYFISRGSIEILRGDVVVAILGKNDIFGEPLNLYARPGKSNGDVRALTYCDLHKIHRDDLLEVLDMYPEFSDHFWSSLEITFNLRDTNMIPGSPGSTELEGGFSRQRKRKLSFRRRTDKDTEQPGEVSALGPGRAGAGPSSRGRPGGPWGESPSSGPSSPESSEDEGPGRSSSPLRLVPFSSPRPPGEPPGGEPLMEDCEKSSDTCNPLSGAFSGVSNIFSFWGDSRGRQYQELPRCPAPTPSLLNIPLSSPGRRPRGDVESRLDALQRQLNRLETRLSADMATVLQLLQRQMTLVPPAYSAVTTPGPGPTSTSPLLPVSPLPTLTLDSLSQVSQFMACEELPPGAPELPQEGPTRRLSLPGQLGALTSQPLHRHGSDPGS

Where only a bound is given, the exact number is not on record here.

Sequence of CYP3A4 (P08684 whole entry): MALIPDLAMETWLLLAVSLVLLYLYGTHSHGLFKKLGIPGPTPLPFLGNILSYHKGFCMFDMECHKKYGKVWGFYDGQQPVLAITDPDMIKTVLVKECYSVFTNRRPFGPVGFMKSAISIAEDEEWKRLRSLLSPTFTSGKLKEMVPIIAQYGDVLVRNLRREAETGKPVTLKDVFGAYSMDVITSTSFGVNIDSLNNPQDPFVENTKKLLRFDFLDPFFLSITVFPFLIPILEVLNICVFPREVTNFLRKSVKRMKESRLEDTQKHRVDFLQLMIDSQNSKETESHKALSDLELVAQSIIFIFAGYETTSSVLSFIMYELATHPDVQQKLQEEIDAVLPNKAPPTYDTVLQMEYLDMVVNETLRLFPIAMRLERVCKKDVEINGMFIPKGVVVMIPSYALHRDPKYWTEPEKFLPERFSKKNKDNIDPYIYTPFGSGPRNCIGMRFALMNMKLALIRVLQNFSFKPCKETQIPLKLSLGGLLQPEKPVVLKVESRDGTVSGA

What is called Cmax is the peak of the concentration-time curve. The AUC is concentration integrated over time. In general, bioavailability refers to dose-corrected exposure relative to a reference, in per cent. What is called Kp is tissue or fluid exposure divided by exposure in the circulation. For orientation: EC50 means the midpoint of the concentration-response curve. A lower EC50 goes with higher potency in that assay. Usually inhibition stands for the relative decrease from the control value, in per cent. Low values mean a response near the control, high ones a response far below the control. For the molecule `Fc1cc(F)c(F)c(-c2ccc(N[C@H]3C[C@@H]4CN(CC5CCOCC5)C[C@@H]4C3)nn2)c1`, the IC50 at 8 min in [1] was above 30000 nM. For the same molecule, the Vd in series [2] came to 8.5 L/kg. The molecule further showed a Cmax in series [3] of 70 ng/mL. Also, the AUC in series [4] turned out to be 1100 ng·h/mL. Further, the bioavailability in series [5] was at least 100%. Moreover, in series [6], the Kp was found to be 6.4. Also, the Activity in [7] was found to be 26.2%; in [9], 15.1 s. The molecule further displayed an EC50 in series [8] of 1900 nM. This molecule also gave an inhibition at 10 µM in series [10] of 61%.

Values taken from ChEMBL document CHEMBL4837245, “Discovery of VU6028418: A Highly Selective and Orally Bioavailable M4 Muscarinic Acetylcholine Receptor Antagonist” (ACS Med Chem Lett, 2021).
